Data reported in ChEMBL document CHEMBL4825680, “Structure-based discovery of potent and selective small-molecule inhibitors targeting signal transducer and activator of transcription 3 (STAT3)” (Eur J Med Chem, 2021).
The source made the active and inactive calls. The rule behind the calls is not given here.

What was measured:
MDA231-LM2-4175 [1] = assay: Antitumor activity against human MDA231-LM2-4175 cells xenografted in mouse assessed as reduction in Bcl-xL expression at 5 to 15 mg/kg, iv administered once daily for 20 days by Western blotting analysis; assay type: functional, organism-based; details: dose 5-15 mg/kg, time 20.0 day
[2] = biological target: T1, Signal transducer and activator of transcription 3 (Homo sapiens, UniProt P40763); assay: Inhibition of STAT3 DNA binding in human MDA-MB-231 cells at 0.3 to 1 uM after 3 hrs by EMSA analysis; assay type: cell-based; details: dose 0.3-1 µM
T1 sequence (P40763 whole entry): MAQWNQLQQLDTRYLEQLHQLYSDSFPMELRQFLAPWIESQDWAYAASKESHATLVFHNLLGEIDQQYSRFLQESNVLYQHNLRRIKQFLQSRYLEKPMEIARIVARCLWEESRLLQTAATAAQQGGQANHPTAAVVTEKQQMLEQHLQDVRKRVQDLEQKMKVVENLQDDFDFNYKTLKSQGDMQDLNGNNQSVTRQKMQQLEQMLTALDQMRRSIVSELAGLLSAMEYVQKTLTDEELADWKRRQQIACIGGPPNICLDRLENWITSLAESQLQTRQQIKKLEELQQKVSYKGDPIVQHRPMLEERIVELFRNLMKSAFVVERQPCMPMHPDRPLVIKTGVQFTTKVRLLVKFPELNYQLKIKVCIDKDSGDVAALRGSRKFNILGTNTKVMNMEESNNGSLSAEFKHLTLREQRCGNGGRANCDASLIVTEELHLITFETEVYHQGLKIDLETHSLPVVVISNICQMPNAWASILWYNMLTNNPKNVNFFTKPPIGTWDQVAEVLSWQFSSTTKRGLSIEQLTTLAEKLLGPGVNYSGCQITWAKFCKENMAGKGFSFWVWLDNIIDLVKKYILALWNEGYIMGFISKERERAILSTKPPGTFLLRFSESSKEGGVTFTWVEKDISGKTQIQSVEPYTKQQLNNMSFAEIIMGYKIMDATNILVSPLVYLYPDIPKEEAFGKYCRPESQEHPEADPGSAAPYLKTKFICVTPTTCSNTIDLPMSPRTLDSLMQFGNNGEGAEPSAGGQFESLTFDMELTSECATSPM
How it was run: (§1)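 Cells exposed to vehicle or compound for 3 h. Nuclear extracts prepared and BCA-quantified. Nuclear protein (8–10 µg) incubated with biotinylated STAT3 or STAT5 probe, resolved on 6% native polyacrylamide gel, transferred to nylon membrane and detected with a gel-shift kit.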

MDA-MB-231 [3] = assay: Effect on total STAT5 level in human MDA-MB-231 cells at 0.3 to 3 uM after 3 hrs by Western blotting analysis; assay type: functional, cell-based; details: dose 0.3-3 µM
How it was run: (§2)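 Breast cancer cells were treated with vehicle (0.1% DMSO) or compound, then lysed in RIPA with PMSF and phosphatase inhibitors. 20–50 μg protein was run on 8 or 12% SDS-PAGE, blotted to PVDF, blocked in 5% BSA, probed with primary antibodies overnight at 4 °C, then HRP secondaries, with ECL detection.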

[4] = biological target: T2, Signal transducer and activator of transcription 5A (Homo sapiens) (UniProt P42229); assay: Inhibition of STAT5 phosphorylation at Y694 residue in human MDA-MB-231 cells at 0.3 to 3 uM after 3 hrs by Western blotting analysis; assay type: cell-based; details: dose 0.3-3 µM
T2 sequence (whole entry): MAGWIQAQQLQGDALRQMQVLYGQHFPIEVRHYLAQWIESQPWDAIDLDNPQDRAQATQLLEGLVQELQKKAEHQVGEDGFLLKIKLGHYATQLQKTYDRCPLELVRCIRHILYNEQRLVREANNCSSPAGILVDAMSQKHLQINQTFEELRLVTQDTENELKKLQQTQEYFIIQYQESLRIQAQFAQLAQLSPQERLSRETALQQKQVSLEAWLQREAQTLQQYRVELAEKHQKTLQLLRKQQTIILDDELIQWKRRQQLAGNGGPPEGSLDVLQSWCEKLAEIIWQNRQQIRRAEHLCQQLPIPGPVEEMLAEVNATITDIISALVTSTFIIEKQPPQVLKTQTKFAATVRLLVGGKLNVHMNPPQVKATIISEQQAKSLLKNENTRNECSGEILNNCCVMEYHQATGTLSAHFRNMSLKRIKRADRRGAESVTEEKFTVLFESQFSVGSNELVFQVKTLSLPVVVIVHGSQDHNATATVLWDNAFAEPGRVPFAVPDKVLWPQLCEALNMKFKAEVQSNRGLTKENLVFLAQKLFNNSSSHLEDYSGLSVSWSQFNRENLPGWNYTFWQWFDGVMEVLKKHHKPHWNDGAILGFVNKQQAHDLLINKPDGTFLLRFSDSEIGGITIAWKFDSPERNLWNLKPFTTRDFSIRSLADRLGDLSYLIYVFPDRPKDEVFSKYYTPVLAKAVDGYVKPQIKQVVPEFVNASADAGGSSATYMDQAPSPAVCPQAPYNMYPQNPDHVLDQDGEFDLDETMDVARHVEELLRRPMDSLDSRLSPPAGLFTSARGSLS

[5] = biological target: T1, Signal transducer and activator of transcription 3; assay: Inhibition of STAT3 DNA binding in human MDA-MB-468 cells at 0.3 to 1 uM after 3 hrs by EMSA analysis; assay type: cell-based; details: dose 0.3-1 µM; how it was run: as §1
MCF7 = assay: Antiproliferative activity against human MCF7 cells assessed as reduction in cell viability after 72 hrs by CCK8 assay; assay type: functional, cell-based; details: MCF7, 72 h
How it was run: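 Cells seeded at 1000–8000 per well were grown overnight, then exposed to 0.1–100 μM compound or 0.1% DMSO vehicle for 72 h. CCK-8 was added for 0.5–4 h at 37 °C and absorbance read at 480 nm. Viability = (OD compound − blank)/(OD vehicle − blank) × 100, with medium as blank. IC50 fitted from three independent experiments.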

MDA-MB-231 [6] = assay: Antiproliferative activity against STAT3 knocked down human MDA-MB-231 cells assessed as reduction in cell viability; assay type: functional, cell-based
How it was run: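 MDA-MB-231 cells at 60–70% confluence were transfected with STAT3 siRNA or negative-control siRNA using DharmaFECT. Viability was then read by CCK-8.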

[7] = Half life in Sprague-Dawley rat at 10 mg/kg, po measured up to 24 hrs by LC-MS/MS analysis; assay type: ADME, organism-based; details: in vivo
How it was run: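 Male SD rats given a single oral dose of 10 mg/kg in DMSO/0.5% HPMC (5/95, v/v). Blood was drawn at 0.25, 0.5, 1, 2, 4, 8 and 24 h, and plasma was analysed by LC-MS/MS on a BEH phenyl column with a formic acid water/acetonitrile mobile phase.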

MDA-MB-468 = assay: Induction of apoptosis in human MDA-MB-468 cells assessed as necrotic cells at 1 uM after 48 hrs by Annexin-V-FITC/propidium iodide staining based flow cytometric analysis (reference value: 0.240%); assay type: functional
[8] = biological target: T1, Signal transducer and activator of transcription 3; assay: Inhibition of STAT3 phosphorylation at Tyr705 residue in human MDA-MB-231 cells after 3 hrs by Western blotting analysis; assay type: cell-based; details: dose 0.3-3 µM
[9] = biological target: T1, Signal transducer and activator of transcription 3; assay: Inhibition of STAT3 phosphorylation at Tyr705 residue in human […] cells after 3 hrs by Western blotting analysis; assay type: cell-based; details: MDA-MB-468, dose 0.3-3 µM
[10] = biological target: T1, Signal transducer and activator of transcription 3; assay: Inhibition of STAT3 phosphorylation at Ser727 residue in human HCC70 cells at 3 uM after 3 hrs by Western blotting analysis; assay type: cell-based
[11] = Toxicity in mouse xenografted with human MDA-MB-231-4175 cells assessed as body weight loss at 5 to 15 mg/kg, […] once daily for 20 days; assay type: organism-based; details: in vivo, iv, dose 5-15 mg/kg, time 20 day
How it was run: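 Female NOD-SCID mice aged 4–5 weeks, given 2×10^6–3×10^6 MDA-MB-231-4175 cells subcutaneously in the flank. At about 100 mm³ tumour volume, randomised n=6/group to vehicle (PBS with 15% Cremophor EL) or 5 or 15 mg/kg intraperitoneally daily for 20 days. Body weight tracked during treatment.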

MDA-MB-231 [12] = assay: Effect on total STAT3 level in human MDA-MB-231 cells at 0.3 to 3 uM measured after 3 hrs by Western blot analysis; assay type: functional, cell-based; details: dose 0.3-3 µM; how it was run: as §2
MDA231-LM2-4175 [13] = assay: Induction of apoptosis in human MDA231-LM2-4175 cells assessed as increase in caspase-7 cleavage at 1 uM after 48 hrs by Western blot analysis; assay type: functional, cell-based
How it was run: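 Breast cancer cells given vehicle (0.1% DMSO) or compound, then lysed in RIPA buffer with PMSF and phosphatase inhibitors. BCA-quantified lysate (20–50 µg) run on 8 or 12% SDS-PAGE and transferred to PVDF. Blocked in 5% BSA, probed overnight at 4 °C for PARP and cleaved caspase-7, HRP secondary, ECL detection. β-actin as loading control.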

O=C(Cc1c(-c2ccccc2)nc2ccccn12)Nc1ccc2c(c1)S(=O)(=O)C=C2
Activity (MDA231-LM2-4175 [1]): Active | inhibition [2]: Active | Activity (MDA-MB-231 [3]): inactive | inhibition [4]: inactive | inhibition [5]: Active | IC50 (MCF7): 7.22 µM | Activity (MDA-MB-231 [6]): inactive | half-life [7]: 1.46 h | Activity (MDA-MB-468): 1.54% | inhibition [8]: Dose-Dependent Effect | inhibition [9]: Dose-Dependent Effect | inhibition [10]: inactive | Activity [11]: Non-Toxic | Activity (MDA-MB-231 [12]): inactive | Activity (MDA231-LM2-4175 [13]): Active
